Source: ChEMBL document CHEMBL4334465, “SAR Studies on Aromatic Acylhydrazone-Based Inhibitors of Fungal Sphingolipid Synthesis as Next-Generation Antifungal Agents” (J Med Chem, 2019)
Converted amounts (≈) assume the structure as drawn. The source made the active and inactive calls. No cut-off for these calls is given here.

Legend:
Cryptococcus neoformans [1] = assay: Antifungal activity against Cryptococcus neoformans H99 infected in CBA/J mouse assessed as increase in survival at 1.2 mg/kg, ip; assay type: functional, organism-based; conditions: var grubii H99
Cryptococcus neoformans [2] = assay: Antifungal activity against Cryptococcus neoformans H99 measured after 24 to 72 hrs; assay type: functional; conditions: var grubii H99
In short: (§1)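 Modified CLSI broth microdilution with inoculum per M27A3. Compounds were serially diluted 32 to 0.03 μg/mL. Media: C. neoformans in HEPES-buffered YNB without amino acids (pH 7.0, 2% glucose); Candida strains in YNB without ammonium sulfate or amino acids plus 1% asparagine (pH 7.0, 2% glucose); A. fumigatus in RPMI (pH 7.0, 2% glucose).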

Cryptococcus neoformans [3] = assay: Fungicidal activity against Cryptococcus neoformans H99 measured after 6 hrs by time-kill assay; assay type: functional, var grubii H99
In short: (§2)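 Overnight C. neoformans washed in PBS and resuspended in HEPES-buffered YNB, pH 7.4. 2 × 10⁴ cells exposed to a range of drug concentrations in 10 mL with 0.5% DMSO final, at 37°C, 5% CO₂, shaking at 200 rpm. Aliquots sampled over 96 h, diluted and plated on YPD; CFU counted after 48 h at 30°C.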

A549 = assay: Cytotoxicity against human A549 cells after 24 to 48 hrs by MTT assay; assay type: functional; conditions: read-out: LD50 (the source's name)
In short: (§3)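 A549 and HepG2 kept in DMEM with 10% FBS and 1% pen-strep. At passage 7, seeded at 10⁵ cells/well and allowed to adhere 14 h. Compound added at 0.03–128 μg/mL, untreated wells as controls. Incubation 37°C, 5% CO₂ for 24 or 48 h. MTT (5 mg/mL in PBS) added for 4 h, formazan dissolved in DMSO, OD570.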

HepG2 = assay: Cytotoxicity against human HepG2 cells after 24 to 48 hrs by MTT assay; assay type: functional; conditions: read-out: LD50 (the source's name); in short: as §3
[4] = Selectivity index, ratio of LD50 for human A549 cells to MIC80 for Cryptococcus neoformans H99; assay type: toxicity; conditions: read-out: Selectivity Index
In short: (§4)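 SI = LD₅₀/MIC₈₀. Cytotoxicity: A549 or HepG2 cells (DMEM, 10% FBS, passage 7, 10⁵ cells/well) adhered 14 h, then exposed to 0.03–128 μg/mL for 24 or 48 h at 37°C, 5% CO₂; MTT 4 h, formazan dissolved in DMSO, read at 570 nm. MIC₈₀ against C. neoformans from broth microdilution in HEPES-buffered YNB, pH 7.0.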

[5] = Selectivity index, ratio of LD50 for human HepG2 cells to MIC80 for Cryptococcus neoformans H99; assay type: toxicity; conditions: read-out: Selectivity Index; in short: as §4
Cryptococcus neoformans [6] = assay: Antifungal activity against Cryptococcus neoformans H99 assessed as FICI in presence of fluconazole; assay type: functional, var grubii H99
In short: (§5)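 Checkerboard combination scored by fractional inhibitory concentration index. Acylhydrazone serially diluted 16 to 0.015 μg/mL (11 dilutions). Partner drug in seven dilutions: fluconazole 12 to 0.19 μg/mL, amphotericin B 5 to 0.078 μg/mL, caspofungin, itraconazole or voriconazole 8 to 0.007 μg/mL.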

Candida albicans [7] = assay: Antifungal activity against Candida albicans measured after 24 to 72 hrs; assay type: functional; in short: as §1
[Candida] auris [8] = Antifungal activity against Candida auris measured after 24 to 72 hrs; assay type: functional; conditions: Candidozyma auris; in short: as §1
Pichia kudriavzevii [9] = assay: Antifungal activity against Candida krusei measured after 24 to 72 hrs; assay type: functional
In short: (§6)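 MIC by modified CLSI broth microdilution. Candida strains grown in YNB without ammonium sulfate or amino acids with 1% asparagine, pH 7.0, 2% glucose. Inoculum per CLSI M27A3. Compound serially diluted 32 to 0.03 μg/mL. Incubation 37°C, 5% CO₂, 24–72 h, then OD450. MIC80 taken as the lowest concentration giving 80% growth inhibition versus untreated control.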

Pichia kudriavzevii [10] = assay: Antifungal activity against multi-drug resistant Candida krusei measured after 24 to 72 hrs; assay type: functional; in short: as §6
Candida parapsilosis [11] = assay: Antifungal activity against Candida parapsilosis measured after 24 to 72 hrs; assay type: functional; conditions: Lodderomyces parapsilosis; in short: as §1
Aspergillus fumigatus [12] = assay: Antifungal activity against Aspergillus fumigatus measured after 24 to 72 hrs; assay type: functional; in short: as §1
Candida albicans [13] = assay: Antifungal activity against Candida albicans assessed as FICI in presence of fluconazole; assay type: functional; in short: as §5
Pichia kudriavzevii [14] = assay: Antifungal activity against Candida krusei 6258 assessed as FICI in presence of fluconazole; assay type: functional; in short: as §5
[Candida] auris [15] = Antifungal activity against Candida auris assessed as FICI in presence of fluconazole; assay type: functional, Candidozyma auris; in short: as §5
Candida parapsilosis [16] = assay: Antifungal activity against Candida parapsilosis assessed as FICI in presence of fluconazole; assay type: functional; in short: as §5
Aspergillus fumigatus [17] = assay: Antifungal activity against Aspergillus fumigatus assessed as FICI in presence of fluconazole; assay type: functional; in short: as §5
Cryptococcus neoformans [18] = assay: Antifungal activity against Cryptococcus neoformans H99 assessed as FICI in presence of voriconazole; assay type: functional, var grubii H99; in short: as §5
Candida albicans [19] = assay: Antifungal activity against Candida albicans assessed as FICI in presence of voriconazole; assay type: functional; in short: as §5
Pichia kudriavzevii [20] = assay: Antifungal activity against fluconazole-resistant Candida krusei assessed as FICI in presence of voriconazole; assay type: functional
In short: (§7)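 Checkerboard in 96-well plate. Test compound diluted 16 to 0.015 μg/mL (11 dilutions) against the partner drug in seven dilutions: fluconazole 12 to 0.19 μg/mL, caspofungin, itraconazole or voriconazole 8 to 0.007 μg/mL. Fractional inhibitory concentration index (FICI) calculated from the combinations.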

Pichia kudriavzevii [21] = assay: Antifungal activity against Candida krusei 6258 assessed as FICI in presence of voriconazole; assay type: functional; in short: as §5
[Candida] auris [22] = Antifungal activity against Candida auris assessed as FICI in presence of voriconazole; assay type: functional, Candidozyma auris; in short: as §5
Candida parapsilosis [23] = assay: Antifungal activity against Candida parapsilosis assessed as FICI in presence of voriconazole; assay type: functional; in short: as §5
Aspergillus fumigatus [24] = assay: Antifungal activity against Aspergillus fumigatus assessed as FICI in presence of voriconazole; assay type: functional; in short: as §5
Cryptococcus neoformans [25] = assay: Antifungal activity against Cryptococcus neoformans H99 assessed as FICI in presence of itraconazole; assay type: functional, var grubii H99; in short: as §5
Candida albicans [26] = assay: Antifungal activity against Candida albicans assessed as FICI in presence of itraconazole; assay type: functional; in short: as §5
Pichia kudriavzevii [27] = assay: Antifungal activity against fluconazole-resistant Candida krusei assessed as FICI in presence of itraconazole; assay type: functional; in short: as §7
Pichia kudriavzevii [28] = assay: Antifungal activity against Candida krusei 6258 assessed as FICI in presence of itraconazole; assay type: functional; in short: as §5
[Candida] auris [29] = Antifungal activity against Candida auris assessed as FICI in presence of itraconazole; assay type: functional, Candidozyma auris; in short: as §5
Candida parapsilosis [30] = assay: Antifungal activity against Candida parapsilosis assessed as FICI in presence of itraconazole; assay type: functional; in short: as §5
Aspergillus fumigatus [31] = assay: Antifungal activity against Aspergillus fumigatus assessed as FICI in presence of itraconazole; assay type: functional; in short: as §5
Candida albicans [32] = assay: Antifungal activity against Candida albicans assessed as FICI in presence of caspofungin; assay type: functional; in short: as §5
Pichia kudriavzevii [33] = assay: Antifungal activity against fluconazole-resistant Candida krusei assessed as FICI in presence of caspofungin; assay type: functional; in short: as §7
Pichia kudriavzevii [34] = assay: Antifungal activity against Candida krusei 6258 assessed as FICI in presence of caspofungin; assay type: functional; in short: as §5
[Candida] auris [35] = Antifungal activity against Candida auris assessed as FICI in presence of caspofungin; assay type: functional, Candidozyma auris; in short: as §5
Candida parapsilosis [36] = assay: Antifungal activity against Candida parapsilosis assessed as FICI in presence of caspofungin; assay type: functional; in short: as §5
Cryptococcus neoformans [37] = assay: Antifungal activity against Cryptococcus neoformans H99 assessed as FICI in presence of amphotericin B; assay type: functional, var grubii H99; in short: as §5
Cryptococcus neoformans [38] = assay: Fungicidal activity against Cryptococcus neoformans H99 measured up to 96 hrs by time-kill assay; assay type: functional, organism-based; conditions: var grubii H99; in short: as §2

Structure (SMILES): OC(Cn1cncn1)(Cn1cncn1)c1ccc(F)cc1F
- Activity (Cryptococcus neoformans [1]): Active

Structure (SMILES): O=C(N/N=C/c1cc(Br)cc(Br)c1O)c1ccc(Br)cc1
- Activity (Cryptococcus neoformans [1]): Active

Structure (SMILES): O=C(N/N=C/c1cc(Cl)cc(Cl)c1O)c1ccc(Br)c(Br)c1
- MIC80 (Cryptococcus neoformans [2]): 0.03 µg/mL (≈ 0.0642 µM)
- MFC100 (Cryptococcus neoformans [3]): 1 µg/mL (≈ 2.14 µM)
- CC50 (A549): 32 µg/mL (≈ 68.5 µM)
- CC50 (HepG2): 32 µg/mL (≈ 68.5 µM)
- selectivity ratio [4]: 1070
- selectivity ratio [5]: 1070
- fractional inhibitory concentration index (FICI) (Cryptococcus neoformans [6]): 0.237
- MIC80 (Candida albicans [7]): 2 µg/mL (≈ 4.28 µM)
- MIC80 ([Candida] auris [8]): 0.5 µg/mL (≈ 1.07 µM)
- MIC80 (Pichia kudriavzevii [9]): 0.25 µg/mL (≈ 0.535 µM)
- MIC80 (Pichia kudriavzevii [10]): 0.25 µg/mL (≈ 0.535 µM)
- MIC80 (Candida parapsilosis [11]): 1 µg/mL (≈ 2.14 µM)
- MIC80 (Aspergillus fumigatus [12]): 8 µg/mL (≈ 17.1 µM)
- fractional inhibitory concentration index (FICI) (Candida albicans [13]): 0.252
- fractional inhibitory concentration index (FICI) (Pichia kudriavzevii [14]): 0.25
- fractional inhibitory concentration index (FICI) ([Candida] auris [15]): 0.5
- fractional inhibitory concentration index (FICI) (Candida parapsilosis [16]): 0.258
- fractional inhibitory concentration index (FICI) (Aspergillus fumigatus [17]): 2
- fractional inhibitory concentration index (FICI) (Cryptococcus neoformans [18]): 0.247
- fractional inhibitory concentration index (FICI) (Candida albicans [19]): 0.077
- fractional inhibitory concentration index (FICI) (Pichia kudriavzevii [20]): 1.03
- fractional inhibitory concentration index (FICI) (Pichia kudriavzevii [21]): 0.56
- fractional inhibitory concentration index (FICI) ([Candida] auris [22]): 0.5
- fractional inhibitory concentration index (FICI) (Candida parapsilosis [23]): 1.5
- fractional inhibitory concentration index (FICI) (Aspergillus fumigatus [24]): 1.031
- fractional inhibitory concentration index (FICI) (Cryptococcus neoformans [25]): 0.247
- fractional inhibitory concentration index (FICI) (Candida albicans [26]): 0.091
- fractional inhibitory concentration index (FICI) (Pichia kudriavzevii [27]): 1.24
- fractional inhibitory concentration index (FICI) (Pichia kudriavzevii [28]): 0.53
- fractional inhibitory concentration index (FICI) ([Candida] auris [29]): 1.12
- fractional inhibitory concentration index (FICI) (Candida parapsilosis [30]): 1.25
- fractional inhibitory concentration index (FICI) (Aspergillus fumigatus [31]): 1.008
- fractional inhibitory concentration index (FICI) (Candida albicans [32]): 1
- fractional inhibitory concentration index (FICI) (Pichia kudriavzevii [33]): 1.004
- fractional inhibitory concentration index (FICI) (Pichia kudriavzevii [34]): 1.001
- fractional inhibitory concentration index (FICI) ([Candida] auris [35]): 0.5
- fractional inhibitory concentration index (FICI) (Candida parapsilosis [36]): 0.501
- fractional inhibitory concentration index (FICI) (Cryptococcus neoformans [37]): 0.247
- Activity (Cryptococcus neoformans [38]): Dose-dependent effect
